According to ChEMBL document CHEMBL5724801, “EUbOPEN Chemogenomics Library - Multiplex” (2024):
“And” between values parts separate entries of the source, which are not always exact repeats. Equal entries are not always repeated.

Key:
Format in all cases: toxicity, cell-based
[1] = test system: Fibroblast; experiment: Multiplex assay against human fibroblast
Method in brief: (§1)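 Cells were classed with CellPathfinder machine-learning gating, first as Hoechst high-intensity objects or normal cells, then (normal cells) as healthy, pyknosed or fragmented nuclei, and finally (pyknosed cells) as mitotic or apoptotic. Staining of live cells at seeding used Hoechst33342, BioTracker Green Microtubule Cytoskeleton Dye, MitoTracker Red and Annexin V Alexa Fluor 680, with imaging on a CQ1 microscope at 37°C and 5% CO2 after compound addition. Tubulin, mitochondrial-mass and membrane-permeability phenotypes are per cents of healthy-nucleus cells.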

[2] = test system: HEK-293T; experiment: Multiplex assay against HEK293T; conditions: human; method in brief: as §1
[3] = test system: U2OS; experiment: Multiplex assay against U2OS; conditions: human; method in brief: as §1
[4] = 12 h, 1 µM, compound concentration 1 uM
[5] = 12 h, 10 µM, compound concentration 10 uM
[6] = 24 h, 1 µM, compound concentration 1 uM
[7] = 24 h, 10 µM, compound concentration 10 uM
[8] = 48 h, 1 µM, compound concentration 1 uM
[9] = 48 h, 10 µM, compound concentration 10 uM

O=C(CCCc1ccccc1)Nc1nc2ccccc2c(=O)s1
Population Apoptotic (%) [1, 4]: 58% and 34%
Population Fragmented Nuclei (%) [1, 4]: 9% and 19%
Population Healthy Nuclei (%) [1, 4]: 66% and 49%
Population Hoechst High Intensity Objects (%) [1, 4]: 2% and 3%
Population Membrane Permeable-Phenotype (%) [1, 4]: 0% and 9%
Population Mitochondria Different-Phenotype (%) [1, 4]: 4% and 7%
Population Mitotic Cells (%) [1, 4]: 41% and 65%
Population Normal (%) [1, 4]: 97% and 96%
Population Pyknosed Nuclei (%) [1, 4]: 23% and 31%
Population Tubulin-Different-Phenotype (%) [1, 4]: 34% and 35%
Total Cell Count [1, 4]: 127 and 135
Population Apoptotic (%) [1, 5]: 51% and 31%
Population Fragmented Nuclei (%) [1, 5]: 21% and 26%
Population Healthy Nuclei (%) [1, 5]: 58% and 38%
Population Hoechst High Intensity Objects (%) [1, 5]: 2% and 12%
Population Mitotic Cells (%) [1, 5]: 48% and 68%
Population Normal (%) [1, 5]: 97% and 87%
Population Pyknosed Nuclei (%) [1, 5]: 20% and 35%
Population Tubulin-Different-Phenotype (%) [1, 5]: 28% and 48%
Total Cell Count [1, 5]: 147 and 133
Population Apoptotic (%) [1, 6]: 50% and 42%
Population Fragmented Nuclei (%) [1, 6]: 13% and 21%
Population Healthy Nuclei (%) [1, 6]: 68% and 51%
Population Hoechst High Intensity Objects (%) [1, 6]: 2% and 5%
Population Membrane Permeable-Phenotype (%) [1, 6]: 0% and 4%
Population Mitochondria Different-Phenotype (%) [1, 6]: 5% and 4%
Population Mitotic Cells (%) [1, 6]: 50% and 57%
Population Normal (%) [1, 6]: 97% and 94%
Population Pyknosed Nuclei (%) [1, 6]: 18% and 26%
Population Tubulin-Different-Phenotype (%) [1, 6]: 20% and 35%
Total Cell Count [1, 6]: 147 and 131
Population Apoptotic (%) [1, 7]: 46% and 53%
Population Fragmented Nuclei (%) [1, 7]: 19% and 34%
Population Healthy Nuclei (%) [1, 7]: 60% and 39%
Population Hoechst High Intensity Objects (%) [1, 7]: 5%
Population Membrane Permeable-Phenotype (%) [1, 7]: 0% and 18%
Population Mitotic Cells (%) [1, 7]: 53% and 46%
Population Normal (%) [1, 7]: 94%
Population Pyknosed Nuclei (%) [1, 7]: 20% and 25%
Total Cell Count [1, 7]: 135 and 134
Population Apoptotic (%) [1, 8]: 59% and 42%
Population Fragmented Nuclei (%) [1, 8]: 13% and 26%
Population Healthy Nuclei (%) [1, 8]: 66% and 58%
Population Hoechst High Intensity Objects (%) [1, 8]: 5% and 2%
Population Membrane Permeable-Phenotype (%) [1, 8]: 1% and 4%
Population Mitochondria Different-Phenotype (%) [1, 8]: 1% and 6%
Population Mitotic Cells (%) [1, 8]: 40% and 57%
Population Normal (%) [1, 8]: 94% and 97%
Population Pyknosed Nuclei (%) [1, 8]: 19% and 15%
Population Tubulin-Different-Phenotype (%) [1, 8]: 32% and 50%
Total Cell Count [1, 8]: 146 and 127
Population Apoptotic (%) [1, 9]: 58% and 77%
Population Fragmented Nuclei (%) [1, 9]: 19% and 40%
Population Healthy Nuclei (%) [1, 9]: 58% and 43%
Population Hoechst High Intensity Objects (%) [1, 9]: 2% and 5%
Population Membrane Permeable-Phenotype (%) [1, 9]: 1% and 10%
Population Mitotic Cells (%) [1, 9]: 41% and 22%
Population Normal (%) [1, 9]: 97% and 94%
Population Pyknosed Nuclei (%) [1, 9]: 22% and 16%
Population Tubulin-Different-Phenotype (%) [1, 9]: 26% and 73%
Total Cell Count [1, 9]: 143 and 119
Population Apoptotic (%) [2, 4]: 30% and 43%
Population Fragmented Nuclei (%) [2, 4]: 4% and 7%
Population Healthy Nuclei (%) [2, 4]: 83% and 74%
Population Hoechst High Intensity Objects (%) [2, 4]: 6% and 13%
Population Membrane Permeable-Phenotype (%) [2, 4]: 0%
Population Mitochondria Different-Phenotype (%) [2, 4]: 37% and 63%
Population Mitotic Cells (%) [2, 4]: 70% and 56%
Population Normal (%) [2, 4]: 93% and 86%
Population Pyknosed Nuclei (%) [2, 4]: 11% and 17%
Population Tubulin-Different-Phenotype (%) [2, 4]: 32% and 36%
Total Cell Count [2, 4]: 372 and 267
Population Apoptotic (%) [2, 5]: 30% and 44%
Population Fragmented Nuclei (%) [2, 5]: 10% and 7%
Population Healthy Nuclei (%) [2, 5]: 80% and 74%
Population Hoechst High Intensity Objects (%) [2, 5]: 9% and 27%
Population Membrane Permeable-Phenotype (%) [2, 5]: 0%
Population Mitochondria Different-Phenotype (%) [2, 5]: 47% and 68%
Population Mitotic Cells (%) [2, 5]: 69% and 55%
Population Normal (%) [2, 5]: 90% and 72%
Population Pyknosed Nuclei (%) [2, 5]: 9% and 17%
Population Tubulin-Different-Phenotype (%) [2, 5]: 27% and 26%
Total Cell Count [2, 5]: 555 and 371
Population Apoptotic (%) [2, 6]: 20% and 45%
Population Fragmented Nuclei (%) [2, 6]: 8% and 9%
Population Healthy Nuclei (%) [2, 6]: 81% and 78%
Population Hoechst High Intensity Objects (%) [2, 6]: 5% and 8%
Population Membrane Permeable-Phenotype (%) [2, 6]: 1% and 0%
Population Mitochondria Different-Phenotype (%) [2, 6]: 21% and 38%
Population Mitotic Cells (%) [2, 6]: 79% and 54%
Population Normal (%) [2, 6]: 94% and 91%
Population Pyknosed Nuclei (%) [2, 6]: 10% and 12%
Population Tubulin-Different-Phenotype (%) [2, 6]: 15% and 13%
Total Cell Count [2, 6]: 538 and 370
Population Apoptotic (%) [2, 7]: 33% and 52%
Population Fragmented Nuclei (%) [2, 7]: 10% and 8%
Population Healthy Nuclei (%) [2, 7]: 80%
Population Membrane Permeable-Phenotype (%) [2, 7]: 0%
Population Mitochondria Different-Phenotype (%) [2, 7]: 38% and 47%
Population Mitotic Cells (%) [2, 7]: 66% and 47%
Population Normal (%) [2, 7]: 93% and 75%
Population Pyknosed Nuclei (%) [2, 7]: 9% and 11%
Population Tubulin-Different-Phenotype (%) [2, 7]: 29% and 20%
Total Cell Count [2, 7]: 661 and 444
Population Apoptotic (%) [2, 8]: 20% and 38%
Population Fragmented Nuclei (%) [2, 8]: 11% and 10%
Population Healthy Nuclei (%) [2, 8]: 82% and 80%
Population Hoechst High Intensity Objects (%) [2, 8]: 2% and 4%
Population Membrane Permeable-Phenotype (%) [2, 8]: 1% and 0%
Population Mitochondria Different-Phenotype (%) [2, 8]: 15% and 28%
Population Mitotic Cells (%) [2, 8]: 79% and 61%
Population Normal (%) [2, 8]: 97% and 95%
Population Pyknosed Nuclei (%) [2, 8]: 6% and 8%
Population Tubulin-Different-Phenotype (%) [2, 8]: 11% and 13%
Total Cell Count [2, 8]: 820 and 534
Population Fragmented Nuclei (%) [2, 9]: 14% and 13%
Population Healthy Nuclei (%) [2, 9]: 79% and 77%
Population Hoechst High Intensity Objects (%) [2, 9]: 4% and 11%
Population Membrane Permeable-Phenotype (%) [2, 9]: 0% and 1%
Population Mitochondria Different-Phenotype (%) [2, 9]: 21% and 30%
Population Mitotic Cells (%) [2, 9]: 77% and 31%
Population Normal (%) [2, 9]: 95% and 88%
Population Pyknosed Nuclei (%) [2, 9]: 6% and 9%
Population Tubulin-Different-Phenotype (%) [2, 9]: 16%
Total Cell Count [2, 9]: 984 and 567
Population Apoptotic (%) [3, 4]: 92% and 55%
Population Fragmented Nuclei (%) [3, 4]: 26% and 17%
Population Healthy Nuclei (%) [3, 4]: 64% and 74%
Population Hoechst High Intensity Objects (%) [3, 4]: 2% and 0%
Population Membrane Permeable-Phenotype (%) [3, 4]: 4% and 7%
Population Mitochondria Different-Phenotype (%) [3, 4]: 2% and 3%
Population Normal (%) [3, 4]: 97% and 100%
Population Pyknosed Nuclei (%) [3, 4]: 9% and 7%
Population Tubulin-Different-Phenotype (%) [3, 4]: 1% and 2%
Total Cell Count [3, 4]: 274 and 113
Population Apoptotic (%) [3, 5]: 72% and 100%
Population Fragmented Nuclei (%) [3, 5]: 31% and 20%
Population Healthy Nuclei (%) [3, 5]: 58% and 67%
Population Hoechst High Intensity Objects (%) [3, 5]: 2% and 4%
Population Membrane Permeable-Phenotype (%) [3, 5]: 2% and 7%
Population Mitochondria Different-Phenotype (%) [3, 5]: 0% and 6%
Population Normal (%) [3, 5]: 97% and 95%
Population Pyknosed Nuclei (%) [3, 5]: 9% and 11%
Population Tubulin-Different-Phenotype (%) [3, 5]: 1% and 6%
Total Cell Count [3, 5]: 270 and 101
Population Apoptotic (%) [3, 6]: 79% and 84%
Population Fragmented Nuclei (%) [3, 6]: 22% and 17%
Population Healthy Nuclei (%) [3, 6]: 68% and 73%
Population Hoechst High Intensity Objects (%) [3, 6]: 1% and 0%
Population Membrane Permeable-Phenotype (%) [3, 6]: 4% and 8%
Population Mitochondria Different-Phenotype (%) [3, 6]: 2%
Population Mitotic Cells (%) [3, 6]: 20% and 15%
Population Normal (%) [3, 6]: 98% and 100%
Population Pyknosed Nuclei (%) [3, 6]: 9%
Population Tubulin-Different-Phenotype (%) [3, 6]: 2% and 3%
Total Cell Count [3, 6]: 325 and 141
Population Apoptotic (%) [3, 7]: 86% and 100%
Population Fragmented Nuclei (%) [3, 7]: 25% and 19%
Population Healthy Nuclei (%) [3, 7]: 65% and 71%
Population Hoechst High Intensity Objects (%) [3, 7]: 2% and 1%
Population Membrane Permeable-Phenotype (%) [3, 7]: 5% and 8%
Population Mitochondria Different-Phenotype (%) [3, 7]: 1% and 2%
Population Mitotic Cells (%) [3, 7]: 13% and 0%
Population Normal (%) [3, 7]: 97% and 98%
Population Pyknosed Nuclei (%) [3, 7]: 9%
Population Tubulin-Different-Phenotype (%) [3, 7]: 4% and 3%
Total Cell Count [3, 7]: 319 and 124
Population Apoptotic (%) [3, 8]: 91% and 87%
Population Fragmented Nuclei (%) [3, 8]: 13% and 19%
Population Healthy Nuclei (%) [3, 8]: 76% and 71%
Population Hoechst High Intensity Objects (%) [3, 8]: 7% and 5%
Population Membrane Permeable-Phenotype (%) [3, 8]: 3%
Population Mitochondria Different-Phenotype (%) [3, 8]: 2% and 3%
Population Mitotic Cells (%) [3, 8]: 8% and 12%
Population Normal (%) [3, 8]: 92% and 94%
Population Pyknosed Nuclei (%) [3, 8]: 9% and 8%
Population Tubulin-Different-Phenotype (%) [3, 8]: 1% and 6%
Total Cell Count [3, 8]: 394 and 192
Population Apoptotic (%) [3, 9]: 91% and 95%
Population Fragmented Nuclei (%) [3, 9]: 20% and 15%
Population Healthy Nuclei (%) [3, 9]: 70% and 72%
Population Hoechst High Intensity Objects (%) [3, 9]: 2% and 0%
Population Membrane Permeable-Phenotype (%) [3, 9]: 5% and 9%
Population Mitochondria Different-Phenotype (%) [3, 9]: 0% and 3%
Population Mitotic Cells (%) [3, 9]: 8% and 4%
Population Normal (%) [3, 9]: 97% and 99%
Population Pyknosed Nuclei (%) [3, 9]: 8% and 12%
Population Tubulin-Different-Phenotype (%) [3, 9]: 3% and 5%
Total Cell Count [3, 9]: 427 and 175
